Screens as filed in PubChem.
Calb biofilm kill – mixtures killing C. albicans biofilm | C. albicans biofilm persisters + clotrimazole, fluorescence viability; primary screen in compound mixtures of four per well | inhibition, % at 7.6 µM | 120,000 tested, 0.02% active;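 active = inhibition above 30.3% in the primary screen of four-compound pools, then above 30% when the compound was retested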;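 note: compounds exposed to preformed 24 h biofilms for 48 h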
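Test system: C. albicans CAF4-2 wild-type biofilms; buffer or medium: RPMI/MOPS medium, pH 7.0; schedule: 24 h biofilm formation, then 48 h compound exposure, 37 °C; detection: Alamar Blue fluorescence; measure: percent inhibition of biofilm viability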
Mcl1-Bid inh – disrupts binding of human Mcl-1 to Bid peptide; Q07820; TR-FRET Mcl-1/Bid-Dy647 peptide binding, 1536-well; inhibition, % at 21.7 µM; 220,000 tested, 0.97% active; AID 1021;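 active = compounds that cut the binding signal by more than half at the single screening dose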;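 note: His-tagged Mcl-1 with europium anti-His antibody binding Bid BH3 peptide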
Mcl1-Noxa inh – Mcl-1/Noxa interaction inhibition; Q07820; TR-FRET Mcl-1/Noxa peptide binding, 2 h; inhibition, % at 21.7 µM; 220,000 tested, 1.5% active;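 active = compounds that cut the protein-peptide binding signal by more than 50% relative to plate controls in a single-dose test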;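 note: His-tagged Mcl-1 with rhodamine Noxa BH3 peptide and terbium anti-His antibody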
Mcl-1 Bim block – human Bim-Mcl-1 interaction inhibition; Q07820; Bead-based flow cytometry, Bim peptide-Mcl-1 binding; inhibition, % at 10 µM; 190,000 tested, 0.1% active; AID 1009; in the data active = inhibition above about 40%
14-3-3 Bad inh – disrupts binding of bovine 14-3-3 zeta to phospho-Bad peptide; P63103; TR-FRET 14-3-3zeta/Dy647-pBad peptide displacement, 1 h; inhibition, % at 21.7 µM; 220,000 tested, 0.71% active;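 active = inhibition above about 70%, limit read from the data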
Target sequence (P63103 whole entry, looked up): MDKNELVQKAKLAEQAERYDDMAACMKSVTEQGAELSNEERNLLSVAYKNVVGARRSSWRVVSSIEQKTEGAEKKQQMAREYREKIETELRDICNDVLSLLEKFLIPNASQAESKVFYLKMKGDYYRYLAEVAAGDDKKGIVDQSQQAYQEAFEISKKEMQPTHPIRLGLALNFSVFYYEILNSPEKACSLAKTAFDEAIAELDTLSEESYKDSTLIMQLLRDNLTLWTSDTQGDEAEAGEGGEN
Hck-Nef inh – inhibitors of human Hck kinase activated by Nef; Recombinant Hck-YEEI plus Nef, Z-Lyte FRET kinase assay; inhibition, % at 20 µM; 220,000 tested, 0.68% active; AID 463187;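 active = Hck-Nef kinase inhibition above about 50%, limit read from the data; inactive = inhibition below that limit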
Each line names hits and unclear results; the compound was inactive in the other large screens; ! = a repeat was not active; [ ] = another dose, or the depositor's remark. Only some compounds are listed: those with a hit (about 3.2% of all), similar ones and a draw of the others.

CC(=O)Nc1ccc(-c2csc(NC(=O)C3CCN(S(=O)(=O)c4cccs4)CC3)n2)cc1	none
COc1ccc2nc(NC(=O)/C=C/c3ccc4c(c3)OCO4)sc2c1	Mcl1-Bid inh 51
Cc1cccc(C(=O)Oc2ccccc2C(=O)N2CCOCC2)c1	none (no result: Mcl-1 Bim block)
N#Cc1c(-c2ccc(F)cc2)cc(-c2cccnc2)nc1N	none
Cc1ccccc1CSc1nnc(NC(=O)Cc2cccs2)s1	Mcl1-Noxa inh 66
COC(=O)C1=NNC2C(=O)N(C3CCCCC3)C(=O)C12 (stereo not drawn)	none
COC(=O)c1ccccc1NC(=O)c1cc([N+](=O)[O-])nn1Cc1ccccc1	none
CCC(c1nnnn1CCOC)N1CCN(Cc2ccccc2OC)CC1 (stereo not drawn)	14-3-3 Bad inh 88 (no result: Calb biofilm kill)
Cc1ncc(CN2CCN(CCC(C)C)C(CCO)C2)s1 (stereo not drawn)	none
CC(=O)/C(C#N)=C1\NC(=O)C(Cc2ccccc2Cl)S1 (stereo not drawn)	14-3-3 Bad inh 74 (no result: Calb biofilm kill)
Cc1ccc(NS(=O)(=O)c2cccc(C(=O)O)c2)cc1S(=O)(=O)N1CCCCC1	Mcl1-Noxa inh 72
Cc1ccc(-c2cc(C(=O)OCC(=O)N(C)C3CCS(=O)(=O)C3)c3ccccc3n2)c(C)c1 (stereo not drawn)	none
CC1CCCCN1CC(=O)Nc1ccc(N2CCCCCC2)cc1 (stereo not drawn)	Mcl1-Noxa inh 58.5
Cn1c(=O)c(C(=O)CSc2nnc(Nc3ccccc3)s2)c(N)n(Cc2ccccc2)c1=O	Mcl1-Noxa inh 70 (no result: Calb biofilm kill)
CCCOc1ccc(C(=O)NC(=S)Nc2nc(C)c(C(=O)N(C)C)s2)cc1	none (no result: Calb biofilm kill)
Cc1cccn2c(/C=N/OCc3cccc(F)c3)c(-c3ccc(Cl)cc3)nc12	none (no result: Calb biofilm kill)
COc1ccc(-c2oc(NC(=O)c3ccc(C)cc3)c(C#N)c2-c2ccc(OC)cc2)cc1	14-3-3 Bad inh 87[fluorescence artefact?] (no result: Calb biofilm kill)
O=C(OC1CCCCC1)c1ccc2c(c1)C1C=CCC1C(C(=O)O)N2 (stereo not drawn)	Mcl1-Bid inh 98.2, Mcl1-Noxa inh 107.8, Hck-Nef inh 77.0 (no result: Calb biofilm kill)
O=C(Cn1c(C(F)(F)F)nc2ccccc21)c1ccc(Br)cc1	none (no result: Calb biofilm kill)
Oc1c(/C=N/c2ccccn2)sc2ccccc12	Mcl1-Noxa inh 76 (no result: Mcl-1 Bim block)
CC1CC(C)CN(C2CCN(Cc3cccnc3)CC2)C1 (stereo not drawn)	14-3-3 Bad inh 79 (no result: Calb biofilm kill)
COc1cc(/C=N/NC(=O)c2ccc(CN3C(=O)c4cccc5cccc3c45)cc2)cc(OC)c1O	Mcl1-Noxa inh 75.5 (no result: Mcl-1 Bim block)
NC(=O)c1cnn(-c2cc(Oc3ccccc3)ncn2)c1N	none
CSc1ccccc1NC(=O)CN(C)CC(=O)Nc1ccc(N2CCOCC2)cc1	Mcl-1 Bim block 48.0
O=C(Nc1ccc(N2CCOCC2)cc1)C1CCCN(S(=O)(=O)c2ccccc2)C1 (stereo not drawn)	none (no result: Calb biofilm kill)
O=C(c1ccc(-n2cccc2)cc1)N1CCCCC1	none
Cc1cn2nc(N)c3ccccc3c2n1	none (no result: Calb biofilm kill)
CCOC(=S)SCc1cn2cccc(C)c2n1	none
COc1cccc2c(=O)c3ccccc3oc12	Mcl1-Bid inh 54.6!
CC(=O)Oc1cccc2c1C(=O)c1c(OC(C)=O)cc(C(=O)O)cc1C2=O	none
COc1ccc(C2SCC(=O)N2CCc2ccc(OC)c(OC)c2)cc1 (stereo not drawn)	none
COc1ccccc1C1CC(=O)NC(C)=C1C(=O)OC(C)C (stereo not drawn)	none
COc1ccc(/C=N\NC(=O)c2cc(O)c(O)c(O)c2)cc1CN1CCN(c2ccc(F)cc2)CC1	Mcl1-Noxa inh 70.5
CN(C)C(=O)CCCCCCCCC(=O)N(C)C	none (no result: Mcl-1 Bim block)
O=C(NCCc1c[nH]c2ccccc12)OCCSS(=O)(=O)O	none
O=C1/C(=C/c2ccsc2)N2CCC1CC2	none (no result: Mcl-1 Bim block)
C=CCn1c(SCC(=O)c2[nH]c(C)c(C(=O)OC)c2C)nc2scc(-c3ccc(OC)c(OC)c3)c2c1=O	Mcl1-Bid inh 65.2, Mcl1-Noxa inh 52.8, 14-3-3 Bad inh 96.0
CN1CCN(c2ccc([N+](=O)[O-])cc2/C=N/NC(=O)c2ccc(F)cc2)CC1	Mcl1-Noxa inh 75 (no result: Calb biofilm kill)
CCOC(=O)C1=C(O)/C(=C/c2cc(OC)c(O)c(OC)c2)SC1=Nc1ccc(OC)cc1	Mcl1-Noxa inh 74.6
Cc1cc(C)cc(OCC(=O)N(Cc2ccc(N(C)C)cc2)C2CCS(=O)(=O)C2)c1 (stereo not drawn)	none (no result: Mcl-1 Bim block)
COc1ccc(NC2CCN(C3CC(=O)N(c4ccc(F)c(Cl)c4)C3=O)CC2)cc1 (stereo not drawn)	Mcl1-Noxa inh 56 (no result: Calb biofilm kill)
O=C(N/N=C/c1cc(Cl)ccc1O)c1ccc(Br)cc1	Mcl1-Noxa inh 63.4
Cc1ccc(SC(C)C(=O)Nc2ccccc2-c2ccccc2)cc1 (stereo not drawn)	none
O=C(CSc1nc2ccccc2n1Cc1ccccc1)N/N=C/c1ccco1	none (no result: Calb biofilm kill)
N#Cc1ccc(OCC(=O)OCC(=O)Nc2cc(C(F)(F)F)ccc2N2CCOCC2)cc1	none
N#C/C=C1/NC(=O)c2ccccc2S1	Mcl1-Bid inh 64.7 (no result: Calb biofilm kill)
C=C(C)CNC(=S)N=Nc1c(O)[nH]c2ccc([N+](=O)[O-])cc12	Mcl1-Noxa inh 65
